Data reported in publication PMC9071802 (RSC Advances, 2019).

Tested on: P. aeruginosa MH602 lasB reporter strain (PlasB: gfp(ASV))
Experiment: Quorum sensing inhibition assay, GFP fluorescence of lasB reporter strain
Type: cell-based, Pseudomonas aeruginosa
Details: ± standard deviation, NA: no activity; for inhibition at 62.5 µM / inhibition at 125 µM / inhibition at 250 µM: Pseudomonas aeruginosa; for inhibition at 62.5 µM: read-out: Percentage inhibition of GFP fluorescence, 62.5 μM; for inhibition at 125 µM: read-out: Percentage inhibition of GFP fluorescence, 125 μM; for inhibition at 250 µM: read-out: Percentage inhibition of GFP fluorescence, 250 μM
Outline: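 The reporter is a chromosomal lasB promoter–gfp(ASV) fusion responsive to 3-oxododecanoyl-HSL. Cultures were grown overnight in LB10, then diluted 1:100 in ABT with 0.25% tryptone and 0.13% yeast extract plus ampicillin 100 µg mL⁻¹ and gentamicin 20 µg mL⁻¹. Test compound in DMSO was tested at 62.5, 125 or 250 µM, with 1% DMSO controls. Cultures were incubated at 37 °C and shaken briefly before each read. Fluorescence (ex 485/em 535 nm) and OD600 were read every 30 min for 20 h, in triplicate per experiment.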

| Compound | inhibition at 62.5 µM [%] | inhibition at 125 µM [%] | inhibition at 250 µM [%] | Percentage inhibition of GFP fluorescence (62.5 μM) [%] | Percentage inhibition of GFP fluorescence (125 μM) [%] | Percentage inhibition of GFP fluorescence (250 μM) [%] | Percentage inhibition of GFP fluorescence (250 μM, 250 µM) [%] |
| --- | --- | --- | --- | --- | --- | --- | --- |
| Cc1cc2nc(NC(=O)CCCc3cn(CC(=O)NC4CCCC4)nn3)[nH]c2cc1C [12a, 4-(1-(2-(Cyclopentylamino)-2-oxoethyl)-1H-1,2,3-triazol-4-yl)-N-(5,6-dimethyl-1H-benzo[d]imidazol-2-yl)butanamide] | 28.5 ± 7.69 | 34.1 ± 12.6 | 48.5 ± 5.25 | – | – | – | – |
| CCCCCCCCCc1cn(CC(=O)Nc2nc3cc(C)c(C)cc3[nH]2)nn1 [7d, N-(5,6-Dimethyl-1H-benzo[d]imidazol-2-yl)-2-(4-nonyl-1H-1,2,3-triazol-1-yl)acetamide] | 37.1 ± 7.75 | 41.6 ± 5.08 | 44.6 ± 3.87 | – | – | – | – |
| CCCc1cn(CC(=O)Nc2nc3cc(C)c(C)cc3[nH]2)nn1 [7a, N-(5,6-Dimethyl-1H-benzo[d]imidazol-2-yl)-2-(4-propyl-1H-1,2,3-triazol-1-yl)acetamide] | 19.9 ± 3.8 | 22.1 ± 14.7 | 31.8 ± 11 | – | – | – | – |
| O=C(Cn1cc(Cn2cc(Cl)ccc2=O)nn1)Nc1nc2ccccc2[nH]1 [6f, N-(1H-Benzo[d]imidazol-2-yl)-2-(4-((5-chloro-2-oxopyridin-1(2H)-yl)methyl)-1H-1,2,3-triazol-1-yl)acetamide] | 36.1 ± 10.7 | 52.7 ± 11.9 | 58.8 ± 5.09 | – | – | – | – |
| COc1ccc(-c2cn(CC(=O)Nc3nc4ccccc4[nH]3)nn2)cc1 [6n, N-(1H-Benzo[d]imidazol-2-yl)-2-(4-(4-methoxyphenyl)-1H-1,2,3-triazol-1-yl)acetamide] | – | 5.16 ± 16.6 | 20 ± 14 | – | – | – | – |
| CCCc1cn(CC(=O)Nc2nc3ccccc3[nH]2)nn1 [6a, N-(1H-Benzo[d]imidazol-2-yl)-2-(4-propyl-1H-1,2,3-triazol-1-yl)acetamide] | 25.1 ± 0.37 | 35.3 ± 20.4 | 50.5 ± 11.8 | – | – | – | – |
| N-(1H-Benzo[d]imidazol-2-yl)-2-(4-nonyl-1H-1,2,3-triazol-1-yl)acetamide [6e] | – | – | – | 24.87 ± 6.69 | 37.20 ± 6.71 | 41.31 ± 7.90 | – |
| O=C(Cn1cc(-c2cccc([N+](=O)[O-])c2)nn1)Nc1nc2ccccc2[nH]1 [6q, N-(1H-Benzo[d]imidazol-2-yl)-2-(4-(3-nitrophenyl)-1H-1,2,3-triazol-1-yl)acetamide] | 28.2 ± 10.2 | 36 ± 6.13 | 39.4 ± 5.14 | – | – | – | – |
| O=C(Cn1cc(-c2ccc(F)cc2)nn1)Nc1nc2ccccc2[nH]1 [6h, N-(1H-Benzo[d]imidazol-2-yl)-2-(4-(4-fluorophenyl)-1H-1,2,3-triazol-1-yl)acetamide] | 49 ± 12.3 | 54.9 ± 2.42 | 56.1 ± 1.77 | – | – | – | – |
| O=C(Cn1cc(-c2ccccc2)nn1)Nc1nc2ccccc2[nH]1 [6g, N-(1H-Benzo[d]imidazol-2-yl)-2-(4-phenyl-1H-1,2,3-triazol-1-yl)acetamide] | 15.1 ± 5.83 | 17.4 ± 22 | 46 ± 10.2 | – | – | – | – |
| CCCCCc1cn(CC(=O)Nc2nc3ccccc3[nH]2)nn1 [6b, N-(1H-Benzo[d]imidazol-2-yl)-2-(4-pentyl-1H-1,2,3-triazol-1-yl)acetamide] | 27.4 ± 2.36 | 38.8 ± 11.5 | 43.5 ± 6.23 | – | – | – | – |
| Cc1cc2nc(NC(=O)Cn3cc(-c4ccccc4)nn3)[nH]c2cc1C [7g, N-(5,6-Dimethyl-1H-benzo[d]imidazol-2-yl)-2-(4-phenyl-1H-1,2,3-triazol-1-yl)acetamide] | 28.5 ± 8.41 | 29.9 ± 17.4 | 47.6 ± 14.4 | – | – | – | – |
| Cc1cc2nc(NC(=O)CCCc3cn(CC(=O)NC4CCCCC4)nn3)[nH]c2cc1C [12b, 4-(1-(2-(Cyclohexylamino)-2-oxoethyl)-1H-1,2,3-triazol-4-yl)-N-(5,6-dimethyl-1H-benzo[d]imidazol-2-yl)butanamide] | 5.35 ± 10.2 | 9.74 ± 20.7 | 30.8 ± 26.4 | – | – | – | – |
| O=C(Cn1cc(-c2ccc(C(F)(F)F)cc2)nn1)Nc1nc2ccccc2[nH]1 [6o, N-(1H-Benzo[d]imidazol-2-yl)-2-(4-(4-(trifluoromethyl)phenyl)-1H-1,2,3-triazol-1-yl)acetamide] | 57.5 ± 7.73 | 59.9 ± 7.99 | 64.2 ± 7.3 | – | – | – | – |
| O=C(Cn1cc(-c2ccc(O)cc2)nn1)Nc1nc2ccccc2[nH]1 [6m, N-(1H-Benzo[d]imidazol-2-yl)-2-(4-(4-hydroxyphenyl)-1H-1,2,3-triazol-1-yl)acetamide] | 34.4 ± 4.97 | 45.7 ± 6.21 | 58.4 ± 7.75 | – | – | – | – |
| O=C1C=C(Br)/C(=C/Br)O1 [Furanone 30, reference compound] | – | – | – | 77.33 ± 2.00 | 83.02 ± 3.15 | 86.86 ± 1.18 | – |
| CCCCCc1cn(CC(=O)Nc2nc3cc(C)c(C)cc3[nH]2)nn1 [7b, N-(5,6-Dimethyl-1H-benzo[d]imidazol-2-yl)-2-(4-pentyl-1H-1,2,3-triazol-1-yl)acetamide] | 16.9 ± 5.74 | 20.2 ± 11.5 | 26.6 ± 20.8 | – | – | – | – |
| COc1ccc(-c2cn(CC(=O)Nc3nc4cc(C)c(C)cc4[nH]3)nn2)cc1 [7k, N-(5,6-Dimethyl-1H-benzo[d]imidazol-2-yl)-2-(4-(4-methoxyphenyl)-1H-1,2,3-triazol-1-yl)acetamide] | 20.4 ± 2.59 | 24.3 ± 23.3 | > 40 | – | – | – | 40.82 ± 23.41 |
| Cc1cc2nc(NC(=O)Cn3cc(-c4ccc(O)cc4)nn3)[nH]c2cc1C [7j, N-(5,6-Dimethyl-1H-benzo[d]imidazol-2-yl)-2-(4-(4-hydroxyphenyl)-1H-1,2,3-triazol-1-yl)acetamide] | 17.6 ± 6.21 | 24.2 ± 14.5 | > 40 | – | – | – | 44.73 ± 13.15 |
| O=C(Cn1cc(CCC(=O)Nc2nc3ccccc3[nH]2)nn1)Nc1ccccn1 [10b, N-(1H-Benzo[d]imidazol-2-yl)-3-(1-(2-oxo-2-(pyridin-2-ylamino)ethyl)-1H-1,2,3-triazol-4-yl)propanamide] | 4.4 ± 2.93 | 15.6 ± 7.17 | 28.5 ± 17.5 | – | – | – | – |
| Cc1cc2nc(NC(=O)Cn3cc(-c4ccc(C(F)(F)F)cc4)nn3)[nH]c2cc1C [7l, N-(5,6-Dimethyl-1H-benzo[d]imidazol-2-yl)-2-(4-(4-(trifluoromethyl)phenyl)-1H-1,2,3-triazol-1-yl)acetamide] | 36.1 ± 7.67 | 56.4 ± 5.85 | 65.8 ± 1.91 | – | – | – | – |
| Cc1ccc(-c2cn(CC(=O)Nc3nc4cc(C)c(C)cc4[nH]3)nn2)cc1 [7i, N-(5,6-Dimethyl-1H-benzo[d]imidazol-2-yl)-2-(4-(p-tolyl)-1H-1,2,3-triazol-1-yl)acetamide] | – | 14.9 ± 8.82 | 50.7 ± 12.3 | – | – | – | – |
| Cc1cc2nc(NC(=O)Cn3cc(-c4cccc([N+](=O)[O-])c4)nn3)[nH]c2cc1C [7n, N-(5,6-Dimethyl-1H-benzo[d]imidazol-2-yl)-2-(4-(3-nitrophenyl)-1H-1,2,3-triazol-1-yl)acetamide] | 34.2 ± 7.43 | 34.4 ± 14.1 | 46.7 ± 4.87 | – | – | – | – |
| CCCCCCCc1cn(CC(=O)Nc2nc3ccccc3[nH]2)nn1 [6c, N-(1H-Benzo[d]imidazol-2-yl)-2-(4-heptyl-1H-1,2,3-triazol-1-yl)acetamide] | 25.7 ± 7.62 | 34.7 ± 11.6 | 42.8 ± 14.6 | – | – | – | – |
